Here are results for one compound from ChEMBL document CHEMBL3526015, “Metabolism of the c-Fos/activator protein-1 inhibitor T-5224 by multiple human UDP-glucuronosyltransferase isoforms” (Drug Metab Dispos, 2011).

Data set [1] is described as follows: Substrate inhibition of T-5224 acyl O-glucuronide formation in human intestinal microsomes after 10 to 60 mins by HPLC method. On the set-up: species or system Intestine, Microsome. The procedure, abridged: (§1)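 Pooled liver (0.5 mg protein/mL) or intestinal (0.25 mg protein/mL) microsomes in 50 mM Tris-HCl pH 7.5, 8 mM MgCl2, alamethicin, 2% DMSO. T-5224 at 1–50 μM, 5 min preincubation at 37°C, started with 2 mM UDPGA. Incubated 10 min, or 20 min for intestinal microsomes at 1–5 μM. Acetonitrile stop, glucuronides by HPLC at 290 nm. Triplicates fitted to a substrate-inhibition model.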

The target of data set [2] is Liver microsome. Put plainly: Substrate inhibition of T-5224 hydroxyl O-glucuronide formation in human liver microsomes after 10 to 60 mins by HPLC method. In a few lines:
as §1
For orientation: Liver microsomes are vesicles of endoplasmic reticulum, rich in cytochrome P450 enzymes.

For data set [3], the system named is Liver microsome. Put plainly: Drug metabolism in pooled human liver microsomes assessed as T-5224 hydroxyl O-glucuronide formation in presence of UDPGA by LC-MS/MS method. In kind it is ADME.
A further data set addresses T1, Cytochrome P450 2C8 (Homo sapiens, UniProt P10632).
T1 sequence (P10632 whole entry): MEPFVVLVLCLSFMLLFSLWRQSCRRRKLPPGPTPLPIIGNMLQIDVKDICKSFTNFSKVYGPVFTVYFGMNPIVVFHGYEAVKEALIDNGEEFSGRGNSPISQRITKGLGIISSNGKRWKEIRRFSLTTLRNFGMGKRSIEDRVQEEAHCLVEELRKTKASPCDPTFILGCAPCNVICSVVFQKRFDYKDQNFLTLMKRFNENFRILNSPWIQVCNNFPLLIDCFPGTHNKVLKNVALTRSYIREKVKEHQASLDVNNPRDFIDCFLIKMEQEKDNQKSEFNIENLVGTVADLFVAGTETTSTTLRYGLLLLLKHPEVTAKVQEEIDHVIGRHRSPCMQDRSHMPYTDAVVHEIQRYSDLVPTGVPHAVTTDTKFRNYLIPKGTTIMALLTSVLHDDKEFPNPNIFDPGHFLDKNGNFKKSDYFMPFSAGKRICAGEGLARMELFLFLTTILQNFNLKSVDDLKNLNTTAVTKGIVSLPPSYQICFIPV
Put plainly: Drug metabolism assessed as human CYP2C8-mediated metabolite formation at 2 uM after 30 mins by HPLC method. The class given is ADME. The following applies: recombinant enzyme, 0.5 h. In a few lines:
(§2)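 Each recombinant human P450 was used at 50 pmol/mL with an NADPH-generating system and 2 μM 14C-T-5224 (0.5% DMSO final). Buffer was 100 mM Tris-HCl pH 7.5, except 100 mM potassium phosphate pH 7.4 for CYP2A6 and CYP2C9*1. Incubation ran 30 min at 37°C and was stopped with acetonitrile/methanol. Radioactive metabolite peaks were detected by C18 HPLC.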

Data set [4] has as its target T2, UDP-glucuronosyltransferase 1A1 (Homo sapiens, UniProt P22309).
T2 sequence (P22309 whole entry): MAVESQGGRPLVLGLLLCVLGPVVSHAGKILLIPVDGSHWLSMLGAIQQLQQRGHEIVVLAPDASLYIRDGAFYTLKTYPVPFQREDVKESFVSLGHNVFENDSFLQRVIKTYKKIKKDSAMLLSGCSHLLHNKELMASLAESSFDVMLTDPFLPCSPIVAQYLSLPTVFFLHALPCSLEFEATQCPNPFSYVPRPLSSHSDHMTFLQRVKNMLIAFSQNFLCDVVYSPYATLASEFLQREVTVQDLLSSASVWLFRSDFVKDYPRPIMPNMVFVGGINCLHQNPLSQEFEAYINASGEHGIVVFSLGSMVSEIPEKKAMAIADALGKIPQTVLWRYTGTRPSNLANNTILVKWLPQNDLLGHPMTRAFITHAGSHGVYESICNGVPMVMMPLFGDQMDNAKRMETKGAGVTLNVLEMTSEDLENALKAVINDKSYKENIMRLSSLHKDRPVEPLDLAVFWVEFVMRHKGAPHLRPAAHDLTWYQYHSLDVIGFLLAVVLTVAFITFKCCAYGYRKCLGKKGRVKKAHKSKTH
Put plainly: Drug metabolism assessed as Vmax/Km ratio for human UGT1A1-mediated T-5224 hydroxyl O-glucuronide formation per mg protein after 10 to 60 mins in presence of UDP-glucuronic acid by HPLC method. The class given is ADME. To be noted: recombinant enzyme. The procedure, abridged: (§3)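 Kinetics used recombinant UGT1A1, 1A3 or 1A8 (0.1 mg protein/mL) with T-5224 at 1–50 μM, 2 mM UDPGA and 60 min at 37°C, in triplicate. G2/G3 were measured by HPLC at 290 nm and fitted to a substrate-inhibition model (Vmax, Km, Ksi). UGT content was quantified by immunoblot, and kcat = Vmax/E0 was derived from it.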

Data set [5] in a line: Drug metabolism assessed as human CYP2D6*1-mediated metabolite formation at 2 uM after 30 mins by HPLC method. In kind it is ADME. The following applies: 0.5 h. The procedure, abridged:
as §2

Data set [6] can be described thus: Drug metabolism in human intestinal microsomes assessed as T-5224 hydroxyl O-glucuronide formation per mg protein after 10 to 60 mins by HPLC method. In kind it is ADME, Intestine, Microsome. In a few lines:
(§4)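 Pooled liver microsomes (0.5 mg/mL) were incubated 10 min. Pooled intestinal microsomes (0.25 mg/mL) ran 10 min at T-5224 10–50 μM and 20 min at 1–5 μM. Buffer was 50 mM Tris-HCl pH 7.5 with 8 mM MgCl2, alamethicin and 2 mM UDPGA, at 37°C, in triplicate. Glucuronides G2/G3 were read by HPLC at 290 nm and fitted for Vmax/Km.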

Data set [7] relates to Liver microsome. Put plainly: Drug metabolism in human liver microsomes assessed as T-5224 acyl O-glucuronide formation per mg protein after 10 to 60 mins by HPLC method. In kind it is ADME. The procedure, abridged: as §4
Data set [8] can be described thus: Drug metabolism in human intestinal microsomes assessed as Vmax/Km ratio for T-5224 hydroxyl O-glucuronide formation per mg protein after 10 to 60 mins by HPLC method. The class given is ADME, Intestine, Microsome. In a few lines: as §4
The target in data set [9] is T3, UDP-glucuronosyltransferase 1A3 (Homo sapiens, UniProt P35503).
T3 sequence (P35503 whole entry): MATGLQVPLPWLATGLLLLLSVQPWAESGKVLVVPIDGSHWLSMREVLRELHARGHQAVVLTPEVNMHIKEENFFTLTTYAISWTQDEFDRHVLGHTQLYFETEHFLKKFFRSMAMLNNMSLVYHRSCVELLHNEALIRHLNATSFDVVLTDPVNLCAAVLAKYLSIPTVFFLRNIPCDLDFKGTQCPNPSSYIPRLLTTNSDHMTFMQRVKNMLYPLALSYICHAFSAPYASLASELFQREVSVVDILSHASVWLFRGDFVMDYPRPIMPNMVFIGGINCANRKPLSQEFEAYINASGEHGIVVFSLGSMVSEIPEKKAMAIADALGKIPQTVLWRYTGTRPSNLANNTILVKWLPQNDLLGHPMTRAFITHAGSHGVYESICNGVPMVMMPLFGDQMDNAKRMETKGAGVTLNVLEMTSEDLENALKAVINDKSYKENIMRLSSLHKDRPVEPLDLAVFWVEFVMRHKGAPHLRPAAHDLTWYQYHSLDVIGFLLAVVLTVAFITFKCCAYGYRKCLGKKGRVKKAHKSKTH
Kind of data set: Drug metabolism assessed as Vmax/Km ratio for human UGT1A3-mediated T-5224 hydroxyl O-glucuronide formation per mg protein after 10 to 60 mins in presence of UDP-glucuronic acid by HPLC method. In kind it is ADME. The following applies: recombinant enzyme. The procedure, abridged: as §3

What is called Vmax is the top rate of the reaction or transport when substrate is in excess. For `O=C(O)CCc1cc(C(=O)c2ccc(OC3CCCC3)cc2O)ccc1OCc1ccc2c(O)noc2c1`, the Ki in data set [1] was found to be 2.64 µM; at Liver microsome [2], 27 µM. Besides, the Drug metabolism result in the data set with Liver microsome [3] is recorded as “metabolite_detected”; on Cytochrome P450 2C8 it was “metabolite_not_detected”; in [5], “metabolite_not_detected”. Further, the Vmax/Km in data set [4] is 26.2 µL/min; in data set [8], 34.6 µL/min; in data set [9], 47.5 µL/min. The maximal velocity (Vmax) in data set [6] is 106 pmol/min; in the data set on Liver microsome [7], 217 pmol/min.
